Assay results as given in ChEMBL document CHEMBL1123232, “Acyl, N-protected alpha-aminoacyl, and peptidyl derivatives as prodrug forms of the alcohol deterrent agent cyanamide” (J Med Chem, 1986).

What was measured:
Type in all cases: functional, organism-based
Rattus norvegicus [1] = test: (§1) Tested for effect on ethanol derived blood Ach levels in rats at 1.0 mmol/kg
In short: (§2)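 Fasted male Sprague-Dawley rats (185-225 g) received a single 1.0 mmol/kg ip dose at zero time, in saline or in 2% aqueous CMC if water-insoluble. Ethanol (2.0 g/kg, ip) was given at 2 or 15 h. Blood from open-chest cardiac puncture 1 h later went into 5 mM sodium azide. Headspace GC in duplicate against an AcH standard curve. Four rats per protocol; mean ± SE.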

Rattus norvegicus [2] = test: Compound was tested for effect on ethanol derived blood Ach levels in rats at administration (pro drug administration of 1.0 mmol/kg) ip; in short: as §2
Rattus norvegicus [3] = test: as §1; in short: as §2; remark: listed apart in the source
Rattus norvegicus [4] = test: Compound was tested for effect on ethanol derived blood Ach levels in rats at the administrations (pro drug administration of 1.0 mmol/kg) oral(po)
In short: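 A single 1.0 mmol/kg dose was given by stomach tube at zero time to fasted male Sprague-Dawley rats (185-225 g). Ethanol (2.0 g/kg, ip) was given 1 h before sacrifice: blood sampled at 4 h, or over 48 h with ethanol at 1, 4, 11, 23, 35 and 47 h, two rats per time. Cardiac blood went into sodium azide; AcH was measured by headspace GC in duplicate.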

| Structure (SMILES) | Concentration (Rattus norvegicus [1]) [µM] | Concentration (Rattus norvegicus [2]) [µM] | Concentration (Rattus norvegicus [3]) [µM] | Concentration (Rattus norvegicus [4]) [µM] |
| --- | --- | --- | --- | --- |
| N#CNC(=O)CNC(=O)OCc1ccccc1 | 35 | 850 | 900 | 125 |
| CC(C)(C)C(=O)NC#N | 200 | – | 1200 | – |
| N#CNC(=O)CNC(=O)c1ccccc1 | 200 | – | 400 | – |
| CCCC(=O)NC#N | 250 | – | 1750 | – |
| CCCCCCCCCCCCCCCCCC(=O)NC#N | 600 | – | 1300 | – |
| N#CNC(=O)c1ccccc1 | 100 | – | 300 | – |
| N#CNC(=O)Cc1ccccc1 | 1300 | – | 1250 | – |
| N#CNC(=O)C1CCC(=O)N1C(=O)OCc1ccccc1 (stereo not given) | 35 | – | 175 | – |
| N#CNC(=O)OCc1ccccc1 | 50 | – | 1200 | – |
| CC(C)C[C@H](NC(=O)c1ccccc1)C(=O)NC#N | 300 | – | 1000 | – |
| CC(C)C[C@H](NC(=O)CNC(=O)OCc1ccccc1)C(=O)NC#N | 35 | – | 1050 | – |
| CCCCCCCCCCCCCCCC(=O)NC#N | 1100 | 1150 | 1600 | 1300 |
| CC(C)C[C@H](NC(=O)[C@@H]1CCC(=O)N1)C(=O)NC#N | 25 | – | 200 | – |
| CC(=O)NC#N | 50 | 400 | 250 | 350 |
| N#CNC(=O)[C@H](Cc1ccccc1)NC(=O)[C@@H]1CCC(=O)N1 | 150 | – | 1150 | – |
| N#CNC(=O)C12CC3CC(CC(C3)C1)C2 | 75 | – | 1250 | – |
| N#CN | 225 | – | 1050 | – |
